Bounds are passed on as bounds.

The values below come from PMC5511061 (ACS infectious diseases, 2017).

One data set has as its system HsAdoMetDC. As to conditions: human versus T. brucei enzyme; cited from earlier work.
A further data set concerns T. brucei cells. Description: Rescue of cell growth inhibition with spermidine. In kind it is cell-based, Trypanosoma brucei.
Data set [1] relates to prozyme levels in T. brucei cells. The data set can be described thus: Western blotting analysis of prozyme expression levels in treated cells. The class given is cell-based, Trypanosoma brucei. As to conditions: cells grown 24 h with 1–2 × EC50 of compound versus vehicle. An outline of the steps:
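Bloodstream-form T. brucei treated 24 h with test compound; DMSO vehicle as neutral control and a reference AdoMetDC inhibitor as positive control. Cells harvested, lysed and run on SDS-PAGE. Blots probed with rabbit polyclonal anti-T. brucei prozyme (1000-fold dilution, Tris-buffered saline, 5% blocker). Membrane cut by molecular-weight marker; upper section probed with rabbit anti-BiP (100,000-fold) as loading control. Prozyme compared with vehicle.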

Data set [2] can be described thus: In vitro metabolic stability in hepatic microsomes, mouse. The class given is in vitro ADME. As to conditions: male, CD-1, mouse.
The test system of data set [3] is T. brucei brucei Lister 427 bloodstream-form (BSF) cells. Description: T. brucei cell viability growth assay. In kind it is cell-based, Trypanosoma brucei brucei.
Data set [4] has as its system P-glycoprotein (human MDR1). The data set can be described thus: MDCKII-hMDR1 monolayer permeability assay. In kind it is in vitro ADME. As to conditions: dog, MDCK-MDR1.
The target in data set [5] is T1, human AdoMetDC (HsAdoMetDC) (Homo sapiens, UniProt P17707).
T1 sequence (P17707 1-334): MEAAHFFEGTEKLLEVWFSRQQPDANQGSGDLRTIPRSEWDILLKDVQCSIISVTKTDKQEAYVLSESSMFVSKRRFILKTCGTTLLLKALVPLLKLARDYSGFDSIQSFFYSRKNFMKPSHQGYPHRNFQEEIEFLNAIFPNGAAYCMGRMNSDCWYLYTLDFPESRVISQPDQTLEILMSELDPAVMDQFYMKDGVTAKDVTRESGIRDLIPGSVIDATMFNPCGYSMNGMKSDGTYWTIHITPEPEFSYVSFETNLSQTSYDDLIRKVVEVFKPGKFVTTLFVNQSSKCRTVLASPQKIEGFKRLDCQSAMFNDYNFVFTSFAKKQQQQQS
The data set can be described thus: RapidFire-MS end-point AdoMetDC activity assay, human enzyme. In kind it is biochemical.

Data set [6] in a line: In vitro metabolic stability in hepatic microsomes, human. The class given is in vitro ADME. Particulars: both.

`Cl.Cl.Cl.N=C(N)c1cccc(/C=N/N=C(\N)N/N=C/c2cccc(C(=N)N)c2)c1` [CGP 40215A]: the “fold more potent against HsAdoMetDC” value with HsAdoMetDC is recorded as 500 fold.

For `Cc1nc2c(N)ncnc2n1[C@@H]1O[C@H](CN(C)C/C=C\CN)[C@@H](O)[C@H]1O` [Compound 1], the 50% effective concentration (EC50) in the data set on T. brucei cells (Trypanosoma brucei, read-out: T. brucei cell EC50, – Spd) stood at 0.3 nM; in data set [3] (Trypanosoma brucei, 48 h, read-out: T. brucei cell EC50) it was 1.8 nM. Also, in the data set with T. brucei cells (over 100× EC50 concentrations of compound, 1 mM spermidine), the “rescue of cell growth inhibition by spermidine supplementation” value is reported as “full rescue”. For the same compound, the Prozyme induction entry in data set [1] is recorded as “yes”. For the same compound, the half-life at 1 μM in data set [2] and in data set [6] was above 1.5 h in each case. In data set [3], the “EC50 fold below measured IC50 on the enzyme” value amounted to 100 fold. In data set [4], this compound displayed an apparent permeability from apical to basolateral (Papp A→B) of 1.1 ×10⁻⁶ cm/s. In data set [5], this compound registered a 50% inhibitory concentration (IC50) of 110 nM.
